ChEMBL document CHEMBL5724801, “EUbOPEN Chemogenomics Library - Multiplex” (2024)
Where “and” joins values, the source holds several entries; their conditions need not be identical. Equal entries are not always repeated.

System: HEK-293T
Test: Multiplex assay against HEK293T
Type: toxicity, cell-based
Conditions: human
How it was run: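 Per cents of healthy-nucleus cells form the tubulin, mitochondrial-mass and membrane-permeability phenotype values. Live cells were stained at seeding with Hoechst33342, BioTracker Green Microtubule Cytoskeleton Dye, MitoTracker Red and Annexin V Alexa Fluor 680. After compound addition they were imaged on a CQ1 microscope at 37°C and 5% CO2, and CellPathfinder machine-learning gating split them into Hoechst high-intensity objects or normal cells, normal cells into healthy, pyknosed or fragmented nuclei, and pyknosed cells into mitotic or apoptotic.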

[1] = 12 h, 1 µM, compound concentration 1 uM
[2] = 12 h, 10 µM, compound concentration 10 uM
[3] = 24 h, 1 µM, compound concentration 1 uM
[4] = 24 h, 10 µM, compound concentration 10 uM
[5] = 48 h, 1 µM, compound concentration 1 uM
[6] = 48 h, 10 µM, compound concentration 10 uM

COc1cccc2c1c(NS(=O)(=O)c1ccc(Cl)s1)nn2Cc1cccc(CNC(=O)C(C)(C)O)c1
Population Apoptotic (%) [1]: 31% and 34% | Population Fragmented Nuclei (%) [1]: 6% and 7% | Population Healthy Nuclei (%) [1]: 82% and 77% | Population Hoechst High Intensity Objects (%) [1]: 6% and 10% | Population Membrane Permeable-Phenotype (%) [1]: 0% | Population Mitochondria Different-Phenotype (%) [1]: 39% and 52% | Population Mitotic Cells (%) [1]: 68% and 65% | Population Normal (%) [1]: 93% and 89% | Population Pyknosed Nuclei (%) [1]: 10% and 15% | Population Tubulin-Different-Phenotype (%) [1]: 26% and 23% | Total Cell Count [1]: 469 and 315 | Population Apoptotic (%) [2]: 42% and 35% | Population Fragmented Nuclei (%) [2]: 6% and 5% | Population Healthy Nuclei (%) [2]: 80% and 78% | Population Hoechst High Intensity Objects (%) [2]: 7% and 11% | Population Membrane Permeable-Phenotype (%) [2]: 0% | Population Mitochondria Different-Phenotype (%) [2]: 51% and 69% | Population Mitotic Cells (%) [2]: 57% and 65% | Population Normal (%) [2]: 92% and 88% | Population Pyknosed Nuclei (%) [2]: 12% and 16% | Population Tubulin-Different-Phenotype (%) [2]: 38% and 33% | Total Cell Count [2]: 356 and 280 | Population Apoptotic (%) [3]: 26% and 44% | Population Fragmented Nuclei (%) [3]: 7% and 6% | Population Healthy Nuclei (%) [3]: 81% and 84% | Population Hoechst High Intensity Objects (%) [3]: 2% and 7% | Population Membrane Permeable-Phenotype (%) [3]: 0% | Population Mitochondria Different-Phenotype (%) [3]: 22% and 37% | Population Mitotic Cells (%) [3]: 73% and 55% | Population Normal (%) [3]: 97% and 92% | Population Pyknosed Nuclei (%) [3]: 11% and 8% | Population Tubulin-Different-Phenotype (%) [3]: 17% and 15% | Total Cell Count [3]: 617 and 357 | Population Apoptotic (%) [4]: 40% | Population Fragmented Nuclei (%) [4]: 10% and 9% | Population Healthy Nuclei (%) [4]: 73% and 77% | Population Hoechst High Intensity Objects (%) [4]: 5% | Population Membrane Permeable-Phenotype (%) [4]: 0% | Population Mitochondria Different-Phenotype (%) [4]: 34% and 46% | Population Mitotic Cells (%) [4]: 60% | Population Normal (%) [4]: 94% | Population Pyknosed Nuclei (%) [4]: 16% and 12% | Population Tubulin-Different-Phenotype (%) [4]: 23% and 22% | Total Cell Count [4]: 462 and 384 | Population Apoptotic (%) [5]: 16% and 28% | Population Fragmented Nuclei (%) [5]: 10% and 11% | Population Healthy Nuclei (%) [5]: 83% | Population Hoechst High Intensity Objects (%) [5]: 2% | Population Membrane Permeable-Phenotype (%) [5]: 0% and 2% | Population Mitochondria Different-Phenotype (%) [5]: 18% and 21% | Population Mitotic Cells (%) [5]: 83% and 71% | Population Normal (%) [5]: 97% | Population Pyknosed Nuclei (%) [5]: 6% and 4% | Population Tubulin-Different-Phenotype (%) [5]: 11% and 10% | Total Cell Count [5]: 1062 and 591 | Population Apoptotic (%) [6]: 26% and 35% | Population Fragmented Nuclei (%) [6]: 16% and 8% | Population Healthy Nuclei (%) [6]: 72% and 83% | Population Hoechst High Intensity Objects (%) [6]: 4% | Population Membrane Permeable-Phenotype (%) [6]: 0% | Population Mitochondria Different-Phenotype (%) [6]: 25% and 27% | Population Mitotic Cells (%) [6]: 73% and 65% | Population Normal (%) [6]: 95% | Population Pyknosed Nuclei (%) [6]: 10% and 7% | Population Tubulin-Different-Phenotype (%) [6]: 16% and 12% | Total Cell Count [6]: 646 and 550

CN1C[C@H](C(=O)N[C@]2(C)O[C@@]3(O)[C@@H]4CCCN4C(=O)[C@H](Cc4ccccc4)N3C2=O)C[C@@H]2c3cccc4[nH]cc(c34)C[C@H]21.CS(=O)(=O)O [DIHYDROERGOTAMINE MESYLATE]
Population Apoptotic (%) [1]: 38% and 46% | Population Fragmented Nuclei (%) [1]: 6% and 3% | Population Healthy Nuclei (%) [1]: 84% and 81% | Population Hoechst High Intensity Objects (%) [1]: 5% | Population Membrane Permeable-Phenotype (%) [1]: 0% | Population Mitochondria Different-Phenotype (%) [1]: 41% and 65% | Population Mitotic Cells (%) [1]: 61% and 53% | Population Normal (%) [1]: 94% | Population Pyknosed Nuclei (%) [1]: 8% and 14% | Population Tubulin-Different-Phenotype (%) [1]: 26% and 17% | Total Cell Count [1]: 418 and 285 | Population Apoptotic (%) [2]: 31% and 53% | Population Fragmented Nuclei (%) [2]: 7% and 5% | Population Healthy Nuclei (%) [2]: 76% and 80% | Population Hoechst High Intensity Objects (%) [2]: 9% and 11% | Population Membrane Permeable-Phenotype (%) [2]: 0% | Population Mitochondria Different-Phenotype (%) [2]: 48% and 61% | Population Mitotic Cells (%) [2]: 68% and 46% | Population Normal (%) [2]: 90% and 88% | Population Pyknosed Nuclei (%) [2]: 15% and 13% | Population Tubulin-Different-Phenotype (%) [2]: 29% and 23% | Total Cell Count [2]: 403 and 435 | Population Apoptotic (%) [3]: 28% and 51% | Population Fragmented Nuclei (%) [3]: 9% and 7% | Population Healthy Nuclei (%) [3]: 80% and 84% | Population Hoechst High Intensity Objects (%) [3]: 4% and 3% | Population Membrane Permeable-Phenotype (%) [3]: 0% | Population Mitochondria Different-Phenotype (%) [3]: 28% and 41% | Population Mitotic Cells (%) [3]: 71% and 48% | Population Normal (%) [3]: 95% and 96% | Population Pyknosed Nuclei (%) [3]: 9% and 8% | Population Tubulin-Different-Phenotype (%) [3]: 20% and 12% | Total Cell Count [3]: 621 and 341 | Population Apoptotic (%) [4]: 27% and 32% | Population Fragmented Nuclei (%) [4]: 10% and 9% | Population Healthy Nuclei (%) [4]: 76% and 84% | Population Hoechst High Intensity Objects (%) [4]: 5% and 6% | Population Membrane Permeable-Phenotype (%) [4]: 0% | Population Mitochondria Different-Phenotype (%) [4]: 33% and 39% | Population Mitotic Cells (%) [4]: 72% and 67% | Population Normal (%) [4]: 94% and 93% | Population Pyknosed Nuclei (%) [4]: 13% and 6% | Population Tubulin-Different-Phenotype (%) [4]: 26% and 16% | Total Cell Count [4]: 480 and 567 | Population Apoptotic (%) [5]: 29% and 28% | Population Fragmented Nuclei (%) [5]: 14% and 12% | Population Healthy Nuclei (%) [5]: 78% and 82% | Population Hoechst High Intensity Objects (%) [5]: 2% | Population Membrane Permeable-Phenotype (%) [5]: 1% and 0% | Population Mitochondria Different-Phenotype (%) [5]: 17% and 23% | Population Mitotic Cells (%) [5]: 70% and 71% | Population Normal (%) [5]: 97% | Population Pyknosed Nuclei (%) [5]: 6% and 5% | Population Tubulin-Different-Phenotype (%) [5]: 11% and 9% | Total Cell Count [5]: 1011 and 524 | Population Apoptotic (%) [6]: 22% and 31% | Population Fragmented Nuclei (%) [6]: 15% | Population Healthy Nuclei (%) [6]: 76% and 77% | Population Hoechst High Intensity Objects (%) [6]: 2% and 1% | Population Membrane Permeable-Phenotype (%) [6]: 0% | Population Mitochondria Different-Phenotype (%) [6]: 20% and 21% | Population Mitotic Cells (%) [6]: 77% and 68% | Population Normal (%) [6]: 97% and 98% | Population Pyknosed Nuclei (%) [6]: 7% and 6% | Population Tubulin-Different-Phenotype (%) [6]: 12% and 11% | Total Cell Count [6]: 778 and 793

COc1cc(/C=C(\C#N)C(=O)Nc2nnc(C(F)(F)F)s2)ccc1OCc1ccc(C(F)(F)F)cc1C(F)(F)F
Population Apoptotic (%) [1]: 10% and 12.9% | Population Fragmented Nuclei (%) [1]: 2.37% and 4.7% | Population Hoechst High Intensity Objects (%) [1]: 0.67% and 0% | Population Membrane Permeable-Phenotype (%) [1]: 0% | Population Mitochondria Different-Phenotype (%) [1]: 45.57% and 22.22% | Population Mitotic Cells (%) [1]: 90% and 87.1% | Population Normal (%) [1]: 99.33% and 100% | Population Pyknosed Nuclei (%) [1]: 44.07% and 83.22% | Total Cell Count [1]: 297 and 149 | Population Apoptotic (%) [2]: 7.56% and 15.32% | Population Fragmented Nuclei (%) [2]: 3.37% and 4.96% | Population Hoechst High Intensity Objects (%) [2]: 0% | Population Membrane Permeable-Phenotype (%) [2]: 0% | Population Mitochondria Different-Phenotype (%) [2]: 33.93% and 13.04% | Population Mitotic Cells (%) [2]: 92.44% and 84.68% | Population Normal (%) [2]: 100% | Population Pyknosed Nuclei (%) [2]: 40.07% and 78.72% | Total Cell Count [2]: 297 and 141 | Population Apoptotic (%) [3]: 13% and 14.66% | Population Fragmented Nuclei (%) [3]: 1.79% and 2.79% | Population Healthy Nuclei (%) [3]: 75.89% and 32.4% | Population Hoechst High Intensity Objects (%) [3]: 0.22% and 0% | Population Membrane Permeable-Phenotype (%) [3]: 1.18% and 0% | Population Mitochondria Different-Phenotype (%) [3]: 13.82% and 22.41% | Population Mitotic Cells (%) [3]: 87% and 85.34% | Population Normal (%) [3]: 99.78% and 100% | Population Pyknosed Nuclei (%) [3]: 22.32% and 64.8% | Population Tubulin-Different-Phenotype (%) [3]: 11.47% and 13.79% | Total Cell Count [3]: 449 and 179 | Population Apoptotic (%) [4]: 11.22% and 19.54% | Population Fragmented Nuclei (%) [4]: 0.62% and 1.78% | Population Healthy Nuclei (%) [4]: 79% and 46.75% | Population Hoechst High Intensity Objects (%) [4]: 0% and 0.59% | Population Membrane Permeable-Phenotype (%) [4]: 0.79% and 1.27% | Population Mitotic Cells (%) [4]: 88.78% and 80.46% | Population Normal (%) [4]: 100% and 99.41% | Population Pyknosed Nuclei (%) [4]: 20.37% and 51.48% | Population Tubulin-Different-Phenotype (%) [4]: 9.47% and 5.06% | Total Cell Count [4]: 481 and 170 | Population Apoptotic (%) [5]: 10.37% and 13.92% | Population Fragmented Nuclei (%) [5]: 1.93% and 3.61% | Population Healthy Nuclei (%) [5]: 85.65% and 55.67% | Population Hoechst High Intensity Objects (%) [5]: 0.09% and 1.52% | Population Membrane Permeable-Phenotype (%) [5]: 4.73% and 1.85% | Population Mitochondria Different-Phenotype (%) [5]: 13.1% and 24.07% | Population Mitotic Cells (%) [5]: 89.63% and 86.08% | Population Normal (%) [5]: 99.91% and 98.48% | Population Fragmented Nuclei (%) [6]: 1.97% and 2.88% | Population Healthy Nuclei (%) [6]: 88.86% and 79.5% | Population Hoechst High Intensity Objects (%) [6]: 0% and 2.11% | Population Membrane Permeable-Phenotype (%) [6]: 4.71% and 1.81% | Population Mitochondria Different-Phenotype (%) [6]: 9.16% and 21.72% | Population Mitotic Cells (%) [6]: 88.79% and 63.27% | Population Normal (%) [6]: 100% and 97.89% | Population Pyknosed Nuclei (%) [6]: 9.16% and 17.63%
